Compounds with a hit are over-represented: about 2.1% of the library has one in this group of screens.
IMP-1 inhibitor: IMP-1 metallo-beta-lactamase inhibitors, primary screen, biochemical, epi-absorbance readout, Pseudomonas aeruginosa enzyme. metallo-beta-lactamase IMP-1 (Pseudomonas aeruginosa). purified IMP-1, nitrocefin hydrolysis, epi-absorbance fluorescence. inhibition, % at 5.6 µM. 290,000 tested, 0.45% active. AID 1556, 2009;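 active = inhibition above the mean plus 3 SD of all compounds in the same screening run, cut at about 4.5% in these data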;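 note: 0% = IMP-1 with DMSO and 100% = DMSO wells lacking enzyme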
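Assay system: purified recombinant IMP-1 beta-lactamase. Input: IMP-1 0.2 nM before substrate addition. Buffer or medium: Zinc- and detergent-supplemented HEPES buffer, pH 7.1. Schedule: 25 °C, 15 min preincubation, 25 min reaction. Signal: Epi-absorbance fluorescence, 480 nm excitation, 530 nm emission. Evaluation: percent inhibition from optical density relative to buffer-blank wells.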
CRFR2-BP ag: agonists of CRF-BP/CRF-R2 complex, primary screen, cell-based, HEK293, calcium dye fluorescence, uHTS. CRF-binding protein / CRF receptor 2 complex (human). calcium dye fluorescence (FLIPR); percent of saturating CRF peptide response. 350,000 tested, 0.46% active. AID 588473, 2011. activation, % at 13.2 µM;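 active = activation of at least 50%, plus an integration ratio under a set limit after plate pattern correction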;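 note: plate controls were neutral control wells without compound for no effect and CRF at EC100 for full effect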
VIM-2 inhibitor: VIM-2 metallo-beta-lactamase inhibitors, primary screen, biochemical, epi-absorbance readout, Pseudomonas aeruginosa enzyme; 290,000 tested, 0.89% active; purified VIM-2, nitrocefin hydrolysis, epi-absorbance fluorescence; inhibition, % at 5.6 µM;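 active = inhibition above the mean of all tested compounds plus 3 SD, cutoff set per screening run, cut at about 7.5% in these data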;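 note: red hydrolysis product quenches plate fluorescence so inhibitors raise well fluorescence; 0% = enzyme with DMSO and 100% = DMSO without enzyme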
TRPML3 agonist: human TRPML3 channel agonists, primary screen, cell-based, HEK293 TRPML3-YFP, Fluo-8 calcium fluorescence, 3 µM; Mucolipin-3 (Homo sapiens), Q8TDD5; 100% = the carbachol control signal; activation, % at 3 µM; 220,000 tested, 0.29% active;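 active = activation above its plate's cutoff, the mean activation of the plate's test wells plus 3 SD, cut at about 12% in these data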;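 note: 0% = DMSO only wells and 100% = carbachol wells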
Target sequence (Q8TDD5 whole entry, looked up): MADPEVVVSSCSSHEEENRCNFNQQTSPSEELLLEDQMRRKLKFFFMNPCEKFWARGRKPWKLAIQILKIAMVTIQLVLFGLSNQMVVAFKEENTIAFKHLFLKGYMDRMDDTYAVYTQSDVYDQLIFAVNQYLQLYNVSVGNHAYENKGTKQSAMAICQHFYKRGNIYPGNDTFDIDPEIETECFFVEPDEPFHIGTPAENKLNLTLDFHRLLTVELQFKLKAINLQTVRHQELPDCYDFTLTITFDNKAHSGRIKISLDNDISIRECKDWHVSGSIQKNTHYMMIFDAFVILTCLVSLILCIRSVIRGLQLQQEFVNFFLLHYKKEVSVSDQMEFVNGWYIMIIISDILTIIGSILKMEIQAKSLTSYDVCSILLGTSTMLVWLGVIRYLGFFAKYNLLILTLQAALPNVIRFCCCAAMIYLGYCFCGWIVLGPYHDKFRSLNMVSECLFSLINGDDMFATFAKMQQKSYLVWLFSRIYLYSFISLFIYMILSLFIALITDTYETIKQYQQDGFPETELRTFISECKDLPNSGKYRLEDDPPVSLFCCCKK
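Test system: TRPML3-YFP stable HEK293 cells. Doses: single point at 3 µM. Incubation: dye loading 1 h 37 °C then 30 min ambient, 125 s read. Signal: Fluo-8 calcium dye fluorescence, ex 470-495, em 515-575 nm. Measure: percent activation from peak-to-basal fluorescence ratio, scaled between DMSO and carbachol.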
zfTRPN1 agonist: zebrafish TRPN1 channel agonists, primary screen, cell-based, HEK293, calcium fluorescence; 220,000 tested, 0.18% active; activation, % at 3 µM; HEK293 zebrafish TRPN1-YFP, Fluo-8 calcium fluorescence; 100% = response to 87 µM carbachol;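 active = activation above its plate's cutoff, the mean activation of test wells on that plate plus 3 SD, cut at about 19% in these data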;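 note: 0% = DMSO alone and 100% = 87 µM carbachol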
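Material: zebrafish TRPN1-YFP in HEK293 cells; Doses: single test compound dose, 3 µM nominal, 0.3% DMSO; Timing: dye loading 1 h at 37 °C, then 30 min room temperature; Technique: intracellular calcium fluorescence with Fluo-8; Benchmarks: high carbachol 87 µM, low DMSO alone.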
CRFR2-BP antag: antagonists of CRF-BP/CRF-R2 complex, primary screen, cell-based, HEK293, calcium dye fluorescence, uHTS. 350,000 tested, 0.59% active. CRF-induced calcium fluorescence. inhibition, % at 11.8 µM;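 active = inhibition of the ligand-induced calcium signal above about 50% at the single tested concentration, limit read from the data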
An asterisk follows results filed as active; / = no result shown.

SMILES	IMP-1 inhibitor	CRFR2-BP ag	VIM-2 inhibitor	TRPML3 agonist	zfTRPN1 agonist	CRFR2-BP antag
N#Cc1c(N)nc(SC2CCCCC2=O)c(C#N)c1-c1ccco1 (centres undefined)	-4	1	0	1	2	106*
O=C(/C=C/c1ccccc1[N+](=O)[O-])N1CCOCC1	4	0	3	/	/	63*
CCc1ccccc1NC(=O)CNC(=O)CCNC(=O)Nc1ccccc1	/	1	/	/	/	-3
CC(C(=O)O)N1C(=O)C2C3CC(C2C1=O)C1C(c2ccccc2)c2sc(=O)[nH]c2SC31 (centres undefined)	6.5*	1	1	0	1	-3
Cc1ccc(NC(=O)Cc2ccc(Cl)cc2)nc1	/	0	/	/	/	0
CC(C)(C)C(=O)Nc1nnc(SCC(=O)NCc2ccco2)s1	-2	0	8.6*	1	1	-1
Cc1noc(C)c1S(=O)(=O)N1CCC(C(=O)N2CCN(c3ccc(Cl)cc3)CC2)CC1	-3	0	0	1	1	58*
CCOC(=O)C1=C(C)Nc2sc(C(=O)c3ccc(C)cc3)c(N)c2C1c1ccc(C(=O)OC)cc1 (centres undefined)	-3	3	7.8*	1	-1	16
CCOc1ccc(NC(=O)/C(C#N)=C/c2ccc(N3CCCC3)c(C)c2)cc1	-2	119*	-3	1	1	-135
C[C@@H]1CN([C@@H](C)CO)S(=O)(=O)c2ccc(C#CC(C)(C)O)cc2O[C@H]1CN(C)C(=O)C1CCCCC1	/	1	/	/	/	-13
C=CCn1c(SCC(=O)N2CCCC2)nc2c([nH]c3ccccc32)c1=O	-2	0	3	/	/	5
C1=CC(c2cc3ccccc3o2)OC(CCc2ccccc2)C1 (centres undefined)	1	2	-1	/	/	-6
CCOc1ccc(Br)cc1S(=O)(=O)NC1CCCC1	/	0	/	/	/	-10
COc1cc(Nc2cc(C)nc3ncnn23)cc(OC)c1OC	-3	1	4	0	0	9
Cc1ccc(Nc2cc(C)nc3nc(C)nn23)cc1	-5	-4	8	0	-1	-12
O=C(C[C@H]1C[C@H](C(=O)N2CCOCC2)[C@@]2(CCC3CCCC3)c3[nH]c4ccc(Cl)cc4c3CCN2C1=O)NCCN1CCOCC1	/	88*	/	/	/	-8
O=[N+]([O-])c1cc(/C=N\O)ccc1Oc1ccc(F)cc1	0	-1	1	-1	-3	79*
CSc1ncc(Cl)c(C(=O)Nc2ccc(NC(C)=O)cc2)n1	-1	0	1	1	1	6
COc1ccc(C(C(=O)NC2CCCC2)N(C(=O)c2ccoc2C)c2cc(C)cc(C)c2)cc1 (centres undefined)	0	0	2	-2	-3	83*
CCN1C(=O)c2cccc3c(S(=O)(=O)Nc4ccccc4OC)ccc1c23	-4	129*	-2	123*	46*	-134
O=C(C1CCCN(S(=O)(=O)c2cccc3cccnc23)C1)N1CCN(c2ccc(F)cc2)CC1 (centres undefined)	-3	-1	0	0	1	79*
CCN1C(=O)c2cccc3c(S(=O)(=O)NCc4ccccc4)ccc1c23	/	-2	/	/	/	6
CCCN(CCC)S(=O)(=O)c1ccc(C(=O)Nc2nnc(-c3cccc(OC)c3)o2)cc1	-1	100*	-2	1	1	-86
Cc1ccccc1OC(C)C(=O)Nc1cccnc1 (centres undefined)	-1	-4	-1	/	/	2
OCCOCCN1CCN(C(=S)Nc2ccccc2)CC1	-2	-1	-2	0	-1	70*
SMILES	IMP-1 inhibitor	CRFR2-BP ag	VIM-2 inhibitor	TRPML3 agonist	zfTRPN1 agonist	CRFR2-BP antag
CC(=O)c1ccc(N2CCN(C(=O)c3ccc(Cn4c(=S)[nH]c5ccc(N6CCOCC6)cc5c4=O)cc3)CC2)cc1	-3	3	-3	0	0	-4
O=C(Nc1nnc(-c2ccccc2)o1)c1cc(Cl)sc1Cl	-3	188*	-1	1	1	37
CC(C)C[C@H]1CNC(=O)C(=O)N1CC1CCN(CC2CCC(C(C)(C)C)CC2)CC1 (some centres undefined)	/	1	/	/	/	-16
C#CCOCCOCCOCCNc1nc(N2CCN(C(=O)[C@H](CCCCN)n3cc([C@@H](N)CO)nn3)CC2)nc(N2CCN(C(=O)[C@H](Cc3cc4ccccc4[nH]3)n3cc([C@@H](N)CC(C)C)nn3)CC2)n1	-2	/	0	0	-1	/
Cc1nc2ccccc2c2oc(C(=O)N3CC(C)CC(C)C3)cc12 (centres undefined)	0	0	9.8*	/	/	-13
CCCCN(C(=O)Cc1coc2cc(C)c(C)cc12)c1c(N)n(Cc2ccccc2)c(=O)[nH]c1=O	/	3	/	/	/	0
COc1ccc(-c2csc(=NCCO)n2-c2ccccc2)cc1	-3	3	-2	/	/	13
N/C(CS(=O)(=O)c1ccccn1)=N\OC(=O)c1ccccc1Cl	-3	-2	-2	1	2	-3
O=C(Nc1ccccn1)c1ccc(C(=O)c2ccccc2)cc1	/	1	/	/	/	55*
Cc1ccc(NC(=O)CN(C)C(=O)CCC(=O)c2cccs2)cc1	8.9*	-2	-2	0	0	-5
Cc1[nH]n2c(=O)cc(-c3ccc([N+](=O)[O-])cc3)nc2c1-c1ccccc1	-6	1	-2	-1	1	48
COc1ccc(-c2nnc(SCC(=O)c3ccc(O)cc3O)o2)cc1	-3	3	-3	/	/	-2
COc1ccc(NC(=S)N(Cc2ccc(N(C)C)cc2)Cc2ccco2)cc1	0	-2	1	0	-3	32
Cc1ccccc1N(CC(=O)N1CCN(Cc2ccccc2)CC1)S(C)(=O)=O	/	5	/	/	/	70*
NC1=NC(c2cn(-c3ccccc3)nc2-c2cccs2)n2c(nc3ccccc32)N1 (centres undefined)	4.9*	-2	-1	0	0	-27
O=C(NCCOc1ccccc1F)c1ccccc1SCc1ccc(F)cc1	-1	-3	1	-1	-4	64*
COc1ccccc1N1CCN(C(=O)C(=O)c2cn(CC(=O)N3CCCC3)c3ccccc23)CC1	-2	-1	-2	/	/	62*
O=C(NC(=O)c1ccccc1)Nc1ccccn1	-4	/	-2	/	/	/
Cc1cccc(N=Cc2[nH]c3ccc(Br)c(Cl)c3c2O)c1	-1	192*	-1	3	4	-190
